Source: PubChem
In the library only some 4.3% were active in any assay of this set; here they are far more common.
SR-BI DiI-HDL act: activators of SR-BI mediated DiI-HDL uptake, primary screen, ldlA[mSR-BI] CHO cells, DiI fluorescence; hit rate 0.096% among 320,000; 3 h; 100 = double the neutral-control signal; AID 504775, 2011; activation, % at 12.5 µM;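 active = mean replicate activation of at least 60% and every replicate at or above 60%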
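System: LDL receptor-deficient CHO ldlA cells overexpressing murine SR-BI | Timing: 3 h uptake period with compound, 37 °C | Medium: HEPES-buffered (25 mM, pH 7.4) F12 plus 0.5% BSA | Dosing: Single-point compound dose | Signal: Bottom-read fluorescence, 550/595 nm | Read-out: Retained DiI signal reflecting DiI-HDL uptake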
SMARCA2 act: SMARCA2 (BRM) function activators, primary screen, cell-based, luminescence, high throughput; MG213 cells, MMTV-luciferase reporter, dexamethasone, overnight; activation, % at 9.1 µM; hit rate 1% among 370,000; AID 652017, 2013; in the data active = activation above about 7.8%
Yeast superoxide: reduction of superoxide in aged yeast, primary screen, HTS. S. cerevisiae aged cells, superoxide DHE fluorescence; hits give low values. superoxide response (% of plate mean), % at 10 µM. hit rate 0.18% among 330,000. AID 2690, 2010;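 active = superoxide response under a set limit, about three screen SD below normal, cut at about 65% in these data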;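 note: yeast aged for seven days with compound at 30 °C before DHE staining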
AHR act: AHR activators, primary screen, cell-based, luminescence, luciferase reporter, human; Aryl hydrocarbon receptor (Homo sapiens), P35869; AHR-responsive luciferase reporter cells; activation, % at 5 µM; hit rate 2.5% among 320,000; AID 2796, 2010; in the data active = activation above about 47%
Lipid droplet: inhibitors of hepatocyte lipid droplet formation, primary screen, imaging, high-throughput imaging, BODIPY stain; AML12 mouse hepatocytes, oleate lipid droplets; inhibition, % at 6.5 µM; hit rate 0.4% among 240,000; AID 1656, 2009;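 active = lipid droplet intensity inhibited by at least 50%, with more than 500 cells counted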
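Assay system: AML12 mouse liver cells | Compound: 6.5 µM single-point dosing | Schedule: Overnight exposure | Technique: Fluorescence imaging, 20x objective, two fields per well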
SR-BI DiI inh: inhibitors of SR-BI mediated HDL lipid uptake, primary screen, ldlA[mSR-BI] cells, fluorescence, single point; Scavenger receptor class B member 1 (Mus musculus), Q61009; hit rate 0.96% among 320,000; inhibition, % at 12.5 µM; ldlA[mSR-BI] CHO cells, DiI-HDL uptake fluorescence, 3 h;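 active = mean replicate inhibition of at least 70% and a set share of replicates each scoring 70 or more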
Target sequence (Q61009 whole entry, looked up): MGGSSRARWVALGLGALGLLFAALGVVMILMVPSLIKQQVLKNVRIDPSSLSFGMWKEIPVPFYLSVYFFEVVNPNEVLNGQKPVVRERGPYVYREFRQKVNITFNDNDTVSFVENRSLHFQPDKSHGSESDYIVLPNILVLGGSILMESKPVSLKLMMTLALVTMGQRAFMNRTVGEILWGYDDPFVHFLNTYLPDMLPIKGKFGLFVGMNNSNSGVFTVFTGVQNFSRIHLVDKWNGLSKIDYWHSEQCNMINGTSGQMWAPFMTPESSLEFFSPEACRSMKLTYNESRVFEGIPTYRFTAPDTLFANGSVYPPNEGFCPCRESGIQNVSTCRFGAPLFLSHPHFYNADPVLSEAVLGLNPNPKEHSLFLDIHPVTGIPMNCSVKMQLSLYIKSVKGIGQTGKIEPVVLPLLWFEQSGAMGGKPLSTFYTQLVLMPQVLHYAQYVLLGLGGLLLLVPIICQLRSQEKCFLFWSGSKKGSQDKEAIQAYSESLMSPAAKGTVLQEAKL
Each line names hits and unclear results; the compound was inactive in the other large screens; ! = a repeat was not active.

COc1ccccc1Nc1nc(-c2sc(NC(=O)C(C)(C)C)nc2C)cs1	SR-BI DiI inh 85 (no result: Lipid droplet)
CC(=O)Nc1ccc2c(c1)Cc1ccc(Cl)cc1-2	SR-BI DiI inh 74 (no result: Yeast superoxide, AHR act, Lipid droplet)
N#CC(C(=O)Nc1cccc(Cl)c1)=C1Nc2ccccc2N1	SR-BI DiI inh 73
CCn1c(SCC(=O)Nc2ccccc2-c2ccccc2)nnc1-c1ccc(Cl)cc1	none (no result: SR-BI DiI-HDL act, Yeast superoxide, AHR act, Lipid droplet, SR-BI DiI inh)
COc1cccc(-c2cc(C(=O)N3CCCCCC3)no2)c1	none
COC(=O)[C@]12C[C@H](CC(=O)N3CCOCC3)C(=O)N(Cc3ccccc3)C1=C[C@H](C(C)(C)C)O[C@@H]2C	none (no result: SR-BI DiI-HDL act, Yeast superoxide, AHR act, Lipid droplet, SR-BI DiI inh)
CC(=O)c1sc(Nc2ccccn2)nc1C	AHR act 61 (no result: Lipid droplet)
C[C@@H]1C=CCCO[C@]12C(=O)N(Cc1ccc(Br)cc1)c1ccccc12	none (no result: SR-BI DiI-HDL act, Yeast superoxide, AHR act, Lipid droplet, SR-BI DiI inh)
COC(=O)[C@]12C[C@H](CC(=O)NCCc3ccccc3OC)C(=O)N(Cc3ccc(Cl)cc3Cl)C1=C[C@H](COCc1ccccc1)O[C@@H]2C	none (no result: SR-BI DiI-HDL act, Yeast superoxide, AHR act, Lipid droplet, SR-BI DiI inh)
Cc1ccccc1C(=O)Nc1cccc(NC(=O)c2ccc(F)cc2)c1	SR-BI DiI inh 79
COc1ccc(-c2nc(NC(=O)Cn3cnnn3)sc2C)cc1	none
COc1ccccc1Nc1nc(-c2sc(NC(=O)CC(C)C)nc2C)cs1	AHR act 71 (no result: Lipid droplet)
Oc1c(Cl)cccc1C=Nc1cc(C(F)(F)F)ccc1N1CCCC1	none
CCOC(=O)c1ccc(N2CCN(c3ccccc3F)CC2)c(NC(=O)Nc2cccc(OC)c2)c1	Lipid droplet 57
C/C(=N/Nc1cc(-c2ccccc2)nc(-c2ccccc2)n1)c1ccc(O)cc1	AHR act 66 (no result: SR-BI DiI-HDL act, SR-BI DiI inh)
Cn1c(NC(=S)Nc2ccccc2)nc2ccccc21	AHR act 60
CC(=O)Nc1ccc(NC(=S)NC(=O)/C=C/c2ccc(Cl)cc2)cc1	none
COC(=O)[C@]12C[C@H](CC(=O)NCCCN3CCCC3=O)C(=O)N(Cc3ccccc3)C1=C[C@H](COCc1ccccc1)O[C@@H]2C	none (no result: SR-BI DiI-HDL act, Yeast superoxide, AHR act, Lipid droplet, SR-BI DiI inh)
Cn1c(=N)n(CC(=O)c2ccccc2)c2ccccc21	none (no result: SR-BI DiI-HDL act, SR-BI DiI inh)
Cn1c(CNc2nc3ccccc3n2C)nc2ccccc21	AHR act 49 (no result: Lipid droplet)
O=C(Cc1csc(-c2ccccc2)n1)Nc1ccc(C(F)(F)F)cc1	AHR act 55
COc1cc(C(=O)NC(=S)Nc2ccc(N3CCCC3)cc2)cc(OC)c1OC	SR-BI DiI inh 75
C[C@H]1CCC/C=C/C(=O)c2c(cc(O)c(Cl)c2O)CC(=O)O1	none (no result: SR-BI DiI-HDL act, Yeast superoxide, AHR act, Lipid droplet, SR-BI DiI inh)
COc1ccc(/C=C/c2ccc3ccccc3[n+]2C)cc1OC	none (no result: SMARCA2 act, Lipid droplet)
CCCCCCCOC(=O)C[N+](C)(C)CCOC1CC2CCC1(C)C2(C)C (configuration not stated)	SR-BI DiI-HDL act 69 (no result: Yeast superoxide, AHR act)
Cc1cc2nc3n(c2cc1C)CCCN3	AHR act 73
CCc1c(C#N)c(SCc2c(C)noc2C)nc2c1C(=O)CC(C)(C)C2	none
CC1(c2nnnn2Cc2ccccc2)CSCC(=O)N1Cc1cccs1 (configuration not stated)	none (no result: SR-BI DiI-HDL act, Yeast superoxide, AHR act, Lipid droplet, SR-BI DiI inh)
CCOc1ccc2ccccc2c1/C=N/NC(=O)c1cc(C)[nH]n1	none
Cc1nc(NCCN2CCOCC2)c2oc3ccccc3c2n1	none (no result: Lipid droplet)
CC(OC(=O)CCCN=C1NS(=O)(=O)c2ccccc21)C(=O)c1ccccc1 (configuration not stated)	AHR act 59 (no result: Lipid droplet)
COc1ccc(/C(C)=N/Nc2ncc(Cl)cc2Cl)c(O)c1	SR-BI DiI inh 106
Oc1c(Cl)cc(Cl)cc1C=Nc1cc(C(F)(F)F)ccc1N1CCc2ccccc2C1	AHR act 68
Cc1cc(C(=O)N/N=C/c2c(C)n(C)c3ccccc23)n[nH]1	AHR act 77
O=C(NCCc1c[nH]c2ccccc12)OCc1cn(Cc2ccc(F)cc2F)nn1	none (no result: SR-BI DiI-HDL act, Yeast superoxide, AHR act, Lipid droplet, SR-BI DiI inh)
NS(=O)(=O)c1ccc(NN=C2CCCCC2)c([N+](=O)[O-])c1	SMARCA2 act 7.8
CC(=O)Nc1cccc(NC(=O)Nc2cccc(F)c2)c1	AHR act 49
COc1ccc(-c2ccc3oc(-c4ccsc4)cc3c2)cc1	AHR act 57 (no result: Lipid droplet)
